{
  "source": "ChEMBL document CHEMBL1649125",
  "about": "“Efficacy of the novel diamidine compound 2,5-Bis(4-amidinophenyl)- furan-bis-O-Methlylamidoxime (Pafuramidine, DB289) against Trypanosoma brucei rhodesiense infection in vervet monkeys after oral administration” (2009)",
  "key": {"[1]": {"system": "Trypanosoma brucei rhodesiense", "assay": "Antitrypanosomal activity against Trypanosoma brucei rhodesiense infected in vervet monkey 484 assessed as time to detect parasitemia in wet films of blood at 1 mg/kg, po administered on day 7 post infection for 5 days by hematocrit centrifugation technique", "assay_type": "functional", "procedure,_shortened": "(§1)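 Parasitemia was monitored from 3 days p.i. in ear-prick or inguinal venous blood. Methods were wet-film microscopy (detection limit 10^5 trypanosomes/ml) and hematocrit centrifugation technique (detection limit 10^3 trypanosomes/ml). Drug was given once daily by oral gavage: 5 days from day 7 p.i., or 10 days from day 28 p.i.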"}, "[2]": {"system": "Trypanosoma brucei rhodesiense", "assay": "Antitrypanosomal activity against Trypanosoma brucei rhodesiense infected in vervet monkey 501 assessed as time to detect parasitemia at 10 mg/kg, po administered on day 28 post infection for 10 days", "assay_type": "functional", "procedure,_shortened": "as §1"}, "[3]": {"system": "Trypanosoma brucei rhodesiense", "assay": "Antitrypanosomal activity against Trypanosoma brucei rhodesiense infected in vervet monkey 501 assessed as time to detect parasitemia in wet films of blood at 10 mg/kg, po administered on day 28 post infection for 10 days by hematocrit centrifugation technique", "assay_type": "functional", "procedure,_shortened": "as §1"}, "[4]": {"system": "Trypanosoma brucei rhodesiense", "assay": "Antitrypanosomal activity against Trypanosoma brucei rhodesiense infected in vervet monkey 485 assessed as time to detect CSF parasitosis at 1 mg/kg, po administered on day 7 post infection for 5 days measured after 14 to 21 days by microscopy", "assay_type": "functional", "procedure,_shortened": "(§2)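 Trypanosomes and white cells in free-flowing CSF were counted by hemocytometer. Negative CSF was centrifuged and re-examined. Samples still negative were inoculated at 0.2 ml intraperitoneally into two mice each. Drug was given once daily by oral gavage: 5 days from day 7 p.i., or 10 days from day 28 p.i.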"}, "[5]": {"system": "Trypanosoma brucei rhodesiense", "assay": "Antitrypanosomal activity against Trypanosoma brucei rhodesiense infected in vervet monkey assessed as body weight change at 10 mg/kg, po administered on day 28 post infection for 10 days", "assay_type": "functional", "procedure,_shortened": "(§3)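 Body weight change is given as percent of the mean preinfection weight (n=3 per group). It was recorded at day 0 p.t., day 28 p.t. and end point. Oral gavage was once daily: 5 days from day 7 p.i., or 10 days from day 28 p.i.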"}, "[6]": {"system": "Trypanosoma brucei rhodesiense", "assay": "Antimicrobial activity against Trypanosoma brucei rhodesiense infected in vervet monkeys assessed as cure from infection at 10 mg/kg, po administered for 10 days"}, "[7]": {"system": "Trypanosoma brucei rhodesiense", "assay": "Antitrypanosomal activity against Trypanosoma brucei rhodesiense infected in vervet monkey assessed as change in packed cell volume at 10 mg/kg, po administered on day 28 post infection for 10 days", "assay_type": "functional", "procedure,_shortened": "(§4)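 Three vervet monkeys were infected intravenously with T. b. rhodesiense KETRI 2537 and treated in late-stage disease. From day 28 p.i., a drug suspension was given by oral gavage once daily for 10 consecutive days. PCV was reported as % change from the mean preinfection value at day 0 p.t., day 28 p.t. and endpoint. Monitoring continued up to 180 days p.t.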"}, "[8]": {"system": "Trypanosoma brucei rhodesiense", "assay": "Antitrypanosomal activity against Trypanosoma brucei rhodesiense infected in vervet monkey 486 assessed as cure from infection at 10 mg/kg, po administered on day 7 post infection for 5 days", "assay_type": "functional, organism-based", "parameters": "dose 10 mg/kg", "procedure,_shortened": "(§5)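 Vervet monkeys (n=3 per group), infected with T. b. rhodesiense KETRI 2537. Dosed by oral gavage with a suspension once daily for 5 consecutive days from day 7 p.i. Cure meant no trypanosomes over 180 days p.t. in blood (wet film, HCT) or CSF (hemocytometer, centrifugation), with mouse subinoculation of negative samples.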"}, "[9]": {"system": "Trypanosoma brucei rhodesiense", "assay": "Antitrypanosomal activity against Trypanosoma brucei rhodesiense infected in vervet monkey 478 assessed as cure from infection at 10 mg/kg, po administered on day 14 post infection for 5 days"}, "[10]": {"system": "Trypanosoma brucei rhodesiense", "assay": "Antitrypanosomal activity against Trypanosoma brucei rhodesiense infected in vervet monkey 454 assessed as cure from infection at 10 mg/kg, po administered on day 7 post infection for 5 days", "assay_type": "functional, organism-based", "parameters": "dose 10 mg/kg", "procedure,_shortened": "as §5"}, "[11]": {"system": "Trypanosoma brucei rhodesiense", "assay": "Antitrypanosomal activity against Trypanosoma brucei rhodesiense infected in vervet monkey assessed as body weight change at 10 mg/kg, po administered on day 7 post infection for 5 days", "assay_type": "functional", "procedure,_shortened": "as §3"}, "[12]": {"system": "Trypanosoma brucei rhodesiense", "assay": "Antitrypanosomal activity against Trypanosoma brucei rhodesiense infected in vervet monkey assessed as change in packed cell volume at 10 mg/kg, po administered on day 28 post infection for 10 days measured on day 28 post treatment", "assay_type": "functional", "procedure,_shortened": "as §4"}, "[13]": {"system": "Trypanosoma brucei rhodesiense", "assay": "Antitrypanosomal activity against Trypanosoma brucei rhodesiense infected in vervet monkey assessed as change in packed cell volume at 10 mg/kg, po administered on day 14 post infection for 5 days measured on day 28 post treatment", "assay_type": "functional"}, "[14]": {"system": "Trypanosoma brucei rhodesiense", "assay": "Antitrypanosomal activity against Trypanosoma brucei rhodesiense infected in vervet monkey assessed as change in packed cell volume at 1 mg/kg, po administered on day 7 post infection for 5 days measured on day 28 post treatment", "assay_type": "functional", "procedure,_shortened": "(§6)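 Vervet monkeys, three per group, were infected intravenously with T. b. rhodesiense KETRI 2537. From day 7 p.i., a drug suspension was given by oral gavage once daily for 5 consecutive days. Packed cell volume was expressed as % change from the group's mean preinfection value. PCV was read at day 0 p.t., day 28 p.t. and endpoint, with follow-up to 180 days p.t.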"}, "[15]": {"system": "Trypanosoma brucei rhodesiense", "assay": "Antitrypanosomal activity against Trypanosoma brucei rhodesiense infected in vervet monkey assessed as change in packed cell volume at 10 mg/kg, po administered on day 7 post infection for 5 days", "assay_type": "functional", "procedure,_shortened": "as §6"}, "[16]": {"system": "Trypanosoma brucei rhodesiense", "assay": "Antimicrobial activity against Trypanosoma brucei rhodesiense infected in vervet monkeys assessed as cure from infection at 1 mg/kg, po administered on day 7 post infection for 5 days", "assay_type": "functional, organism-based", "parameters": "dose 1 mg/kg", "procedure,_shortened": "as §5"}, "[17]": {"system": "Trypanosoma brucei rhodesiense", "assay": "Antitrypanosomal activity against Trypanosoma brucei rhodesiense infected in vervet monkey assessed as change in packed cell volume at 3 mg/kg, po administered on day 7 post infection for 5 days", "assay_type": "functional", "procedure,_shortened": "as §6"}, "[18]": {"system": "Trypanosoma brucei rhodesiense", "assay": "Antitrypanosomal activity against Trypanosoma brucei rhodesiense infected in vervet monkey assessed as change in packed cell volume at 10 mg/kg, po administered on day 14 post infection for 5 days", "assay_type": "functional"}, "[19]": {"system": "Trypanosoma brucei rhodesiense", "assay": "Antitrypanosomal activity against Trypanosoma brucei rhodesiense infected in vervet monkey 471 assessed as time to detect parasitemia in wet films of blood at 10 mg/kg, po administered on day 14 post infection for 5 days by hematocrit centrifugation technique"}, "[20]": {"system": "Trypanosoma brucei rhodesiense", "assay": "Antitrypanosomal activity against Trypanosoma brucei rhodesiense infected in vervet monkey 484 assessed as time to detect parasitemia at 1 mg/kg, po administered on day 7 post infection for 5 days", "assay_type": "functional, organism-based", "parameters": "dose 1 mg/kg", "procedure,_shortened": "as §1"}, "[21]": {"system": "Trypanosoma brucei rhodesiense", "assay": "Antitrypanosomal activity against Trypanosoma brucei rhodesiense infected in vervet monkey 483 assessed as time to detect CSF parasitosis at 3 mg/kg, po administered on day 7 post infection for 5 days measured after 14 to 21 days by microscopy", "assay_type": "functional", "procedure,_shortened": "as §2"}, "[22]": {"system": "Trypanosoma brucei rhodesiense", "assay": "Antitrypanosomal activity against Trypanosoma brucei rhodesiense infected in vervet monkey 463 assessed as time to detect parasitemia at 1 mg/kg, po administered on day 7 post infection for 5 days", "assay_type": "functional", "procedure,_shortened": "as §1"}, "[23]": {"system": "Trypanosoma brucei rhodesiense", "assay": "Antitrypanosomal activity against Trypanosoma brucei rhodesiense infected in vervet monkey assessed as body weight change at 10 mg/kg, po administered on day 7 post infection for 5 days measured on day 28 post treatment", "assay_type": "functional", "procedure,_shortened": "as §3"}, "[24]": {"system": "Trypanosoma brucei rhodesiense", "assay": "Antitrypanosomal activity against Trypanosoma brucei rhodesiense infected in vervet monkey 483 assessed as time to detect CSF parasitosis at 3 mg/kg, po administered on day 7 post infection for 5 days measured after 7 to 14 days", "assay_type": "functional", "procedure,_shortened": "as §2"}, "[25]": {"system": "Trypanosoma brucei rhodesiense", "assay": "Antitrypanosomal activity against Trypanosoma brucei rhodesiense infected in vervet monkey 471 assessed as time to detect CSF parasitosis at 10 mg/kg, po administered on day 14 post infection for 5 days measured after 7 to 14 days", "assay_type": "functional, organism-based", "parameters": "dose 10 mg/kg"}},
  "note": "Calls of active or inactive are those of the source. The rule behind the calls is not given here.",
  "data": [
    {"smiles": "CONC(=N)c1ccc(-c2ccc(-c3ccc(C(=N)NOC)cc3)o2)cc1", "note": "[PAFURAMIDINE]", "values": [
      {"measurement": "Time", "setting": "[1]", "value": 4, "unit": "days"},
      {"measurement": "Time", "setting": "[2]", "value": 56, "unit": "days"},
      {"measurement": "Time", "setting": "[3]", "value": 73, "unit": "days"},
      {"measurement": "Time", "setting": "[4]", "value": 21, "unit": "days"},
      {"measurement": "Activity", "setting": "[5]", "value": -10.5, "unit": "%"},
      {"measurement": "Activity", "setting": "[6]", "value": "inactive"},
      {"measurement": "Activity", "setting": "[7]", "value": -41.3, "unit": "%"},
      {"measurement": "Time", "setting": "[8]", "value": "Active"},
      {"measurement": "Time", "setting": "[9]", "value": "Active"},
      {"measurement": "Time", "setting": "[10]", "value": "Active"},
      {"measurement": "Activity", "setting": "[11]", "value": -6.3, "unit": "%"},
      {"measurement": "Activity", "setting": "[12]", "value": -9.1, "unit": "%"},
      {"measurement": "Activity", "setting": "[13]", "value": -13.5, "unit": "%"},
      {"measurement": "Activity", "setting": "[14]", "value": -17, "unit": "%"},
      {"measurement": "Activity", "setting": "[15]", "value": -5.8, "unit": "%"},
      {"measurement": "Activity", "setting": "[16]", "value": "inactive"},
      {"measurement": "Activity", "setting": "[17]", "value": -9.4, "unit": "%"},
      {"measurement": "Activity", "setting": "[18]", "value": -25.8, "unit": "%"},
      {"measurement": "Time", "setting": "[19]", "value": 87, "unit": "days"},
      {"measurement": "Time", "setting": "[20]", "value": "inactive"},
      {"measurement": "Time", "setting": "[21]", "value": 55, "unit": "days"},
      {"measurement": "Time", "setting": "[22]", "value": 7, "unit": "days"},
      {"measurement": "Activity", "setting": "[23]", "value": 0, "unit": "%"},
      {"measurement": "Time", "setting": "[24]", "value": 69, "unit": "days"},
      {"measurement": "Time", "setting": "[25]", "value": "inactive"}
    ]}
  ]
}
